Like-named read-outs stand apart in the source and are kept apart here. Each block holds one compound with its values, some of them ahead of it.
Key:
TNAP [1] = target: T1, TNAP (Homo sapiens, UniProt P05186); assay: Luminescent TNAP assay with CDP-star substrate; assay type: biochemical
T1 sequence (P05186 18-501 limits assumed): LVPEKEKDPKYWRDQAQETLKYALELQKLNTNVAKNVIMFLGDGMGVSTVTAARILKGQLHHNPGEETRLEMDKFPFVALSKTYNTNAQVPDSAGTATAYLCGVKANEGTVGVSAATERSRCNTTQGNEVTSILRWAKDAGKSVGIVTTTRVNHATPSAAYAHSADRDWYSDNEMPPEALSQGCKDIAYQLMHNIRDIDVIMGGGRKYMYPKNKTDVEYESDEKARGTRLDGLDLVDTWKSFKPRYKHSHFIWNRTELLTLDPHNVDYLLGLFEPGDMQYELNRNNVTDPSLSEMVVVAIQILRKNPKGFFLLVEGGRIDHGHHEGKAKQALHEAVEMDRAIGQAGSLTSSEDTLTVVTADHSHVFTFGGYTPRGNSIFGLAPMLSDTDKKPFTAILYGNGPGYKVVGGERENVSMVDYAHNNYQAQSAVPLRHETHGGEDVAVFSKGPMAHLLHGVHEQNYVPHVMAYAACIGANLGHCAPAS

PLAP = PLAP (Homo sapiens, UniProt P05187); assay: Luminescent PLAP selectivity assay; assay type: biochemical; details: read-out: SDCCG panel IC50 PLAP, 85 µM CDP-star
Method in brief: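 Run as an analogue of the luminescent TNAP assay: CDP-star held at the PLAP Km. The TNAP version used 100 mM DEA-HCl pH 9.8, 1 mM MgCl2 and 20 uM ZnCl2, with luminescence read after 30 min at room temperature. Percent inhibition was computed against negative and positive control wells. Dose-response data were fitted to the Hill equation for IC50, excluding nephelometrically precipitating concentrations.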

IAP = target: T2, IAP (Homo sapiens, UniProt P09923); assay: Luminescent IAP selectivity assay; assay type: biochemical; details: read-out: SDCCG panel IC50 IAP, […] CDP-star
T2 sequence (P09923 20-503 limits assumed): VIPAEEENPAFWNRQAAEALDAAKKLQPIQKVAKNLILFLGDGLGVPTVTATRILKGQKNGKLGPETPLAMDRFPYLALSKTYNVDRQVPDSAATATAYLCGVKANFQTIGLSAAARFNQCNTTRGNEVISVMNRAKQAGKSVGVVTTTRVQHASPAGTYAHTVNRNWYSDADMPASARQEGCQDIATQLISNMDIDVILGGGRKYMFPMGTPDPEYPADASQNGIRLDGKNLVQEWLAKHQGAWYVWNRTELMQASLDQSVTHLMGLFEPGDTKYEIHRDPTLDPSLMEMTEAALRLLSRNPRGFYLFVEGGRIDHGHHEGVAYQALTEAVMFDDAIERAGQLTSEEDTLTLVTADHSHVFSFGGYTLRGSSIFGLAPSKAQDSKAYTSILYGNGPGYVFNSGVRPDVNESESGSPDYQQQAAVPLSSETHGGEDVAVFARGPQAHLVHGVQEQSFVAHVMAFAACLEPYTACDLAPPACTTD

TNAP [2] = target: T1, TNAP; assay type: biochemical; details: for MOI vs CDP*: mode of inhibition with respect to CDP-star (UC uncompetitive, C competitive); for MOI vs DEA: mode of inhibition with respect to DEA (C competitive, NC non-competitive)
TNAP [3] = target: T1, TNAP; assay: Colorimetric TNAP assay, pNPP substrate, absorbance at 405 nm; assay type: biochemical; details: colorimetric assays, 1 M DEA, compared with luminescent assay
TNAP [4] = target: T1, TNAP; details: ref Fishman and Sie, 1971; Van Belle, 1976; Farley et al., 1980; cited from earlier work
[5] = read-out: IC50 SAR-Lumi, dry powder compounds, 100 mM DEA
[6] = read-out: SDCCG panel IC50 TNAP

Chain of PLAP (P05187 23-506 limits assumed): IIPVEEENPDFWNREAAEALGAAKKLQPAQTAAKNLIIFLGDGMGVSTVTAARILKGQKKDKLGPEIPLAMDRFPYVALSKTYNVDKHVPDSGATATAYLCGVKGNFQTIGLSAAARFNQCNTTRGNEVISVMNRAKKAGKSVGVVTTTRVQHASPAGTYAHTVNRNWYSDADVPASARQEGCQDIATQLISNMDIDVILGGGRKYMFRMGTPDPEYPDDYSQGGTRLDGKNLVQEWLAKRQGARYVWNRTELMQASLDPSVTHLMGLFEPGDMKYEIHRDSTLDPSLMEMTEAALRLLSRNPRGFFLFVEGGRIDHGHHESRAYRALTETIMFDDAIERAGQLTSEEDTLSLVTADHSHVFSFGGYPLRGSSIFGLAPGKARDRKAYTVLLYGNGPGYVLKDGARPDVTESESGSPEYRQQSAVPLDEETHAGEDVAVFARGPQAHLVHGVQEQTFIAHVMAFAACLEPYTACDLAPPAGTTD

Compound: O=C(O)c1cc(-c2ccccc2Cl)n[nH]1 [MLS-0005718]
- IC50 (TNAP [1]; [5]): 743 nM
- IC50 (TNAP [1]; [6]): 743 nM
- IC50 (PLAP): > 100000 nM
- IC50 (IAP): 43500 nM
- MOI vs CDP* (TNAP [2]): competitive with CDP-star
- MOI vs DEA (TNAP [2]): competitive mechanism

- IC50 (PLAP): > 100000 nM
Compound: COc1ccc(OC)c(S(=O)(=O)Nc2cnc3ccccc3c2)c1 [MLS-0038949]

Compound: COc1ccc(OC)c(S(=O)(=O)Nc2ccc(O)c(Sc3ncn[nH]3)c2)c1 [MLS-0043574]
- Activity in the colorimetric assay (TNAP [3]): inactive

Compound: COc1ccc(C)cc1S(=O)(=O)Nc1cccnc1 [MLS-0010847]
- IC50 (TNAP [1]; [5]): 926 nM
- IC50 (TNAP [1]; [6]): 926 nM
- IC50 (PLAP): > 100000 nM
- IC50 (IAP): > 100000 nM

Compound: c1ccc([C@H]2CN3CCSC3=N2)cc1 [levamisole]
- Mode of inhibition of TNAP by known inhibitors (TNAP [4]): inhibited uncompetitively

Compound: NC(N)=NCCCC[C@H](N)C(=O)O [L-homoarginine]
- Mode of inhibition of TNAP by known inhibitors (TNAP [4]): inhibited uncompetitively

Compound: O=c1cc(-c2cccc3ccccc23)[nH][nH]1 [MLS-0039961]
- IC50 (TNAP [1]; [5]): 4620 nM
- IC50 (PLAP): > 100000 nM
- IC50 (IAP): > 100000 nM
- MOI vs CDP* (TNAP [2]): competitive with CDP-star
- MOI vs DEA (TNAP [2]): non-competitive

Compound: O=C1C2CC=CCC2C(=O)N1c1n[nH]c(Cc2ccccc2)n1 (stereo not shown) [MLS-0067142]
- IC50 (TNAP [1]; [5]): 186 nM
- IC50 (TNAP [1]; [6]): 186 nM
- IC50 (PLAP): 3140 nM
- IC50 (IAP): 539 nM
- MOI vs CDP* (TNAP [2]): competitive with CDP-star
- MOI vs DEA (TNAP [2]): competitive mechanism

Source: article PMC3403534 (Journal of Biomolecular Screening, 2009)
